Only some compounds are listed: those with a hit (about 3% of all), similar ones and a draw of the others.
SR-BI DiI-HDL act: SR-BI HDL lipid transfer activation | 0.096% of 320,000 active | CHO ldlA[mSR-BI] cells, DiI-HDL uptake fluorescence, 3 h; 100 = double the neutral-control signal | activation, % at 12.5 µM;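 active means mean replicate activation of at least 60% and every replicate at or above 60%; inconclusive means mean or all-replicate condition met, but not both; inactive means mean below 60% and not all replicates reaching 60%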;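 further: 0% = median plate neutral-control signal and 100% = twice that signal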
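Assay system: LDL receptor-deficient CHO ldlA cells overexpressing murine SR-BI / Medium: BSA-supplemented, HEPES-buffered Ham's F12, pH 7.4 / Probe or stimulus: DiI-labelled HDL at 10 µg/mL final / Timing: compound with DiI-HDL co-incubation, 3 h at 37 °C / Technique: bottom-read cell fluorescence after medium removal, ex 550/em 595 nm / Measure: HDL uptake via cellular fluorescence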
ANO1 activ: mouse TMEM16A channel activation, primary screen. Q8BHY3. HEK293 TMEM16A/YFP-H148Q/I152L, iodide quench fluorescence; active compounds read low. B-score at 10 µM. 0.3% of 340,000 active;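 active means fluorescence-ratio B-score plate-corrected deviation score at least 3 library SD below zero, with starting fluorescence score within 5 deviations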;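 further: channel opened by trigger with iodide after compound preincubation; score built on the fluorescence ratio of max minus min over baseline; more negative score means more quench and so TMEM16A activation or potentiation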
Target sequence (Q8BHY3 whole entry, looked up): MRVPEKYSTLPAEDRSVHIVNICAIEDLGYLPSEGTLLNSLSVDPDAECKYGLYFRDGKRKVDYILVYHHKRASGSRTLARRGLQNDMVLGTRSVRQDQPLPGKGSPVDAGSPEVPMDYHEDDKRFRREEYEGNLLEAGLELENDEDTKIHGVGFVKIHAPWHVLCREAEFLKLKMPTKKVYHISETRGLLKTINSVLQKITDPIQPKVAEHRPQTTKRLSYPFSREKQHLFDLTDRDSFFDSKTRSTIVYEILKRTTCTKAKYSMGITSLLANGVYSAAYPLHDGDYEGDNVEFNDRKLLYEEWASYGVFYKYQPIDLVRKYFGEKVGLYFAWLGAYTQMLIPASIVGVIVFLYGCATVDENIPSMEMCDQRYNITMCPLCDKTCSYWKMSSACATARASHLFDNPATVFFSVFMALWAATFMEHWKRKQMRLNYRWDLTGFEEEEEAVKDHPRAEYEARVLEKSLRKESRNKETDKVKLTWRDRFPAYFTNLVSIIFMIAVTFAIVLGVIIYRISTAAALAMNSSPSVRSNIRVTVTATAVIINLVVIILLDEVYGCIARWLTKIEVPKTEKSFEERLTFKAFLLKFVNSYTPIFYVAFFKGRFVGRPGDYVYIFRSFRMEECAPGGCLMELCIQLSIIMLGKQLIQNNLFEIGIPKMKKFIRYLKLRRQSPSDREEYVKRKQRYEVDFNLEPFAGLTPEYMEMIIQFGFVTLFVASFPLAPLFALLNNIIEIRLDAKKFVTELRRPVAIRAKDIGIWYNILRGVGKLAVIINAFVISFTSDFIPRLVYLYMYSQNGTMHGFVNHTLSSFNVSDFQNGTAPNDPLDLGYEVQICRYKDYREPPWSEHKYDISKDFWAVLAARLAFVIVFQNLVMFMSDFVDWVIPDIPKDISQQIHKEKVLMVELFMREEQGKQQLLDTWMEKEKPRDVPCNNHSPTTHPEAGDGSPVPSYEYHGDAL
TMEM16A inh: mouse TMEM16A channel inhibition, primary screen; AID 588511; HEK293 TMEM16A/YFP iodide influx fluorescence, ionomycin; Q8BHY3; 1.2% of 310,000 active; normalized B-score (activity score, 25-100; higher = stronger inhibition) at 10 µM;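 active means ratio plate-corrected score three or more library SD toward inhibition, starting fluorescence score within five deviations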;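 further: score derived from kinetic fluorescence span divided by baseline fluorescence per well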
Kir21 inh: blocks the mouse Kir2.1 inward-rectifier potassium channel. 0.85% of 310,000 active. HEK293-Kir2.1, FluxOR thallium flux fluorescence; active compounds read low. B-score at 10 µM. AID 1672;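 active means fluorescence ratio B-score at or below minus 3 SD of library scores, with starting-brightness B-score within 2 SD, cut at about -4.2 in these data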;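 further: channel flux triggered by added potassium and thallium sulfate stimulus; B-score of peak minus minimum fluorescence over baseline after thallium stimulus; more negative B-score means stronger Kir2.1 block with less thallium influx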
DNA FID counter: counter-screen for HCV NS3 helicase inhibitors: DNA intercalator displacement. DNA fluorescent intercalator displacement, fluorescence. 0.17% of 290,000 active. inhibition, % at 7.9 µM; in the data active means inhibition above about 37%;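 further: 0% = vehicle and 100% = reference compound; higher means more ethidium bromide displaced from hairpin DNA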
SR-BI DiI inh: mouse SR-BI HDL lipid transfer inhibition; Q61009; ldlA[mSR-BI] CHO cells, DiI-HDL uptake fluorescence, 3 h; inhibition, % at 12.5 µM; 0.96% of 320,000 active; AID 488896;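 active means mean replicate inhibition of at least 70% and a set share of replicates each scoring 70 or more; inconclusive means meets just one of the two criteria; inactive means fails both criteria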;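 further: 0% = median of neutral control wells and 100% = median of positive control wells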
* hit, by the source's call; i = inactive; ? = inconclusive; nt = no result shown.

SMILES	SR-BI DiI-HDL act	ANO1 activ	TMEM16A inh	Kir21 inh	DNA FID counter	SR-BI DiI inh
N#CC1=C(N)Oc2cc(O)c(Cl)cc2C1c1cccnc1 (configuration not stated)	23	-5.2*	i	-7.3	-6	-22
COc1ccc(/C=N/NC(=O)C(=O)Nc2ccccn2)cc1OC	-3	i	i	-0.59	-7	3
CCOC(=O)c1c(NC(C)=O)sc2c(OC)c(Br)ccc12	-29	i	i	0.93	-1	29
NS(=O)(=O)c1ccc(CCNC(=O)c2ccccc2Cc2ccccc2)cc1	-2	i	i	-0.49	-15	2
CCc1ccc(NC(=O)CCC(=O)Nc2nnc(C(C)C)s2)cc1	16	i	i	2.8	-18	-16
Cc1ccc(CN2CCN(c3ccccc3)CC2)o1	-9	i	i	-0.12	2	9
O=C(c1ccccc1)N1CCC(c2nc(-c3ccc(S(=O)(=O)NCC4CCCO4)cc3)no2)CC1 (configuration not stated)	-6	i	25*	-0.19	-13	6
O=[N+]([O-])c1ccc(O)c(Nc2ncnc3ccc(Br)cc23)c1	4	i	100*	-0.06	-2	-4
CC(NCc1cccc(OCc2ccccc2)c1)C(O)c1ccccc1 (configuration not stated)	nt	i	i	-11*	27	nt
COc1ccc(-n2c(CCc3ccccc3)nnc2SCC(=O)NCc2ccccc2)cc1	17	i	i	-4.9*	-36	-17
S=C(Nc1ccc(Cl)cc1)c1nc2ccccc2[nH]1	-123	i	i	0.53	-1	123*
C/C(=N/NS(=O)(=O)c1ccc(C)cc1C)c1c[nH]c2ccccc12	7	i	i	1.1	-12	-7
COc1ccc(-c2cc(C(=O)NCCCN3CCOCC3)c3cc(C(C)C)ccc3n2)cc1	-24	i	i	0.28	37*	24
Cc1ccc(C(=O)c2cc([N+](=O)[O-])ccc2N2CCOCC2)c(C)c1	-81	i	i	2.2	-9	81*
Cc1ccc(/C=C/C(=O)Nc2ccc(Oc3ccccc3)cc2)o1	-24	i	i	-0.96	-5	24
C/C(N)=C(/C#N)C(=O)COC(=O)c1ccccc1C(=O)c1ccc(C)cc1	4	i	i	-5.1*	-18	-4
O=C(Nc1ccc(Br)c(C(F)(F)F)c1)c1ccccc1	-14	i	i	-1.5	-1	14
Cc1ccnc(NS(=O)(=O)c2ccc(NS(=O)(=O)c3cc(Cl)ccc3Cl)cc2)n1	16	-29*	i	1.9	-24	-16
COC(=O)c1cnc(Oc2ccc(NC(=O)NC(=O)c3c(F)cccc3F)cc2)cc1C(F)(F)F	-40	i	i	0.01	-4	40
COC(=O)Cn1c(CN2CCC(Cc3ccccc3)CC2)nc2c1c(=O)n(C)c(=O)n2C	-5	i	25*	2	-44	5
O=c1c(/C=N\NS(=O)(=O)c2ccccc2)coc2ccc(Cl)cc12	15	i	100*	-2.4	-13	-15
CC(C)C(NS(=O)(=O)c1ccccc1F)C(=O)OCC(=O)NCc1ccco1 (configuration not stated)	-7	i	nt	nt	nt	7
CCOC(=O)c1ccccc1NC(=O)N1CCn2c(C)ccc2C1CC (configuration not stated)	-24	i	i	-0.14	-5	24
COc1ccc(CNc2ccc(Cl)cc2)cc1Cn1ccnc1	2	i	i	-4.3*	1	-2
OC(COCc1ccc(Cl)cc1)CN1CCN(CC(O)COCc2ccc(Cl)cc2)CC1 (configuration not stated)	-15	i	i	-4.9*	28	15
SMILES	SR-BI DiI-HDL act	ANO1 activ	TMEM16A inh	Kir21 inh	DNA FID counter	SR-BI DiI inh
Cc1cc(NCCN2CCOCC2)c2ccc3ccccc3c2n1	18	i	i	-2.2	47*	-18
Cc1cccc(N2CCN(C(=S)Nc3ccc4nc(N5CCN(C)CC5)cc(C)c4c3)CC2)c1C	-89	i	nt	0.07	0	89*
C#CCOCCOCCOCCNc1nc(N2CCN(C(=O)CCCCCCCCCCNC(=O)[C@H]([C@@H](C)CC)n3cc(CCCCN=C(N)N)nn3)CC2)nc(N2CCN(C(=O)CCCCCCCCCCNC(=O)[C@@H]([C@H](C)O)n3cc(C)nn3)CC2)n1	-14	-25*	25*	nt	nt	14
C[C@H](O)[C@H](O)[C@H]1CNc2nc(N)[nH]c(=O)c2N1	1	i	i	1	nt	-1
O=C(NCCOc1ccc(F)cc1)c1ccccc1SCc1ccccc1	-20	i	25*	-1.4	-29	20
Cc1ccc(SCC(=O)Nc2ccccc2N2CCOCC2)cc1	-8	i	i	-12*	-32	8
CC(C)CNC(=O)C(=O)NCC1OCCN1S(=O)(=O)c1cccs1 (configuration not stated)	18	i	i	1.5	-6	-18
COc1ccc(Br)cc1S(=O)(=O)n1nc(C)cc1C	-40	i	i	-1.9	-4	40
COc1ccc(CNC(=O)CSCc2cnn(-c3ccccc3)c2-n2cccc2)cc1	2	i	i	-4.9*	-32	-2
COCCn1nnnc1C(c1cccs1)N1CCN(c2ccccc2)CC1 (configuration not stated)	-83	i	i	0.31	-26	83*
COc1ccc2[nH]c3c(c2c1)CCN1C(=O)C(CC(=O)NC/C=C(\C)CCC=C(C)C)C[C@H](C(=O)N2CCOCC2)[C@@]31CCC1CCCC1 (some centres not stated)	-3	nt	nt	nt	nt	3
CC(=O)C[C@H]1c2ccccc2S(=O)(=O)N1C1CCCC1	7	i	i	-4.8*	nt	-7
CCCN(CC(=O)Nc1ccccc1OC)C(=O)c1ccc2[nH]c3c(c2c1)CC(C)CC3 (configuration not stated)	-17	i	nt	nt	nt	17
O=C(NCCS(=O)(=O)N1CCN(c2ccccc2F)CC1)c1cc(=O)c2ccccc2o1	18	i	i	-0.01	-30	-18
